Twelve compounds from ChEMBL document CHEMBL1143716, “Analysis of crucial structural requirements of 2-substituted pyrimido[4,5-b][1,5]oxazocines as NK(1) receptor antagonist by axially chiral derivatives” (Bioorg Med Chem, 2007) can be followed below.

Sequence of Substance-P receptor (Cavia porcellus) (P30547 whole entry): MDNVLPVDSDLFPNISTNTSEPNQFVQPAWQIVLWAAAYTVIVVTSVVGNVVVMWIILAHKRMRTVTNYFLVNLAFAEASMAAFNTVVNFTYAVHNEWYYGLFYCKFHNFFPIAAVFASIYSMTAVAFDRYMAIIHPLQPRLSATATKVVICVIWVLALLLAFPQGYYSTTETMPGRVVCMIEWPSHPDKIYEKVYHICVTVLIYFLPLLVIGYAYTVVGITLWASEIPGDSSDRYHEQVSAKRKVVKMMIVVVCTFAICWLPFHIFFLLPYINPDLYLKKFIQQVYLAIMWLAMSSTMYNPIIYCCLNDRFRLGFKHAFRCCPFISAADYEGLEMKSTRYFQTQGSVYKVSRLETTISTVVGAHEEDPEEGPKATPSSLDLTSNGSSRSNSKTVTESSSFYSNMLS

For this experiment, the target named is Substance-P receptor (Cavia porcellus) (UniProt P30547). The experiment is described as follows: Antagonist activity at guinea pig NK1 receptor assessed as effect on ileum contractions. The experiment is classed as functional, tissue-based. In short, it runs like this:
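Guinea pig ileum in organ bath with Tyrode's solution, 32 °C, gassed 95% O2/5% CO2, resting tension 1 g, 20 min equilibration. Pretreated 10 min with at least three concentrations of test compound in DMSO, then cumulative substance P concentration-response curve versus substance P control curve. KB by Schild method; means, n = 3–5.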
Turning to `CC(=O)N1C(C)CN(c2nc3c(c(-c4ccccc4C)n2)C(=O)N(Cc2cc(C(F)(F)F)cc(C(F)(F)F)c2)CCCO3)CC1C` (configuration not stated), the Kb (usually the affinity of an antagonist, worked out from how it opposes an agonist) came to 0.679 nM.
The result for `Cc1ccccc1-c1ncnc2c1C(=O)N(Cc1cc(C(F)(F)F)cc(C(F)(F)F)c1)C[C@H](C)CO2` reads 12.6 nM; that for `CC(=O)N1C(C)CN(c2nc3c(c(-c4ccccc4C)n2)C(=O)N(Cc2cc(C(F)(F)F)cc(C(F)(F)F)c2)C[C@H](C)CO3)CC1C` (some centres not stated), 0.217 nM; that for `CC(=O)N1CCN(c2nc3c(c(-c4ccccc4C)n2)C(=O)N(Cc2cc(C(F)(F)F)cc(C(F)(F)F)c2)C[C@@H](C)CO3)CC1`, 0.345 nM.
With `CC(=O)N1CCN(c2nc3c(c(-c4ccccc4C)n2)C(=O)N(Cc2cc(C(F)(F)F)cc(C(F)(F)F)c2)CCCO3)CC1` the figure was 0.105 nM; with `CC(=O)N1CCN(c2nc3c(c(-c4ccccc4C)n2)C(=O)N(Cc2cc(C(F)(F)F)cc(C(F)(F)F)c2)C[C@H](C)CO3)CC1`, 0.139 nM.
Turning to `CC(=O)N1C(C)CN(c2nc3c(c(-c4ccccc4C)n2)C(=O)N(Cc2cc(C(F)(F)F)cc(C(F)(F)F)c2)C[C@@H](C)CO3)CC1C` (some centres not stated), the Kb came to 0.545 nM.
The result for `Cc1ccccc1-c1nc(N(C)C)nc2c1C(=O)N(Cc1cc(C(F)(F)F)cc(C(F)(F)F)c1)CCCO2` reads 0.679 nM; that for `Cc1ccccc1-c1nc(N(C)C)nc2c1C(=O)N(Cc1cc(C(F)(F)F)cc(C(F)(F)F)c1)C[C@H](C)CO2`, 0.427 nM; that for `Cc1ccccc1-c1ncnc2c1C(=O)N(Cc1cc(C(F)(F)F)cc(C(F)(F)F)c1)C[C@@H](C)CO2`, 162 nM.
Take `Cc1ccccc1-c1nc(N(C)C)nc2c1C(=O)N(Cc1cc(C(F)(F)F)cc(C(F)(F)F)c1)C[C@@H](C)CO2`: the Kb worked out at 52.9 nM.
With `Cc1ccccc1-c1ncnc2c1C(=O)N(Cc1cc(C(F)(F)F)cc(C(F)(F)F)c1)CCCO2` the figure was 11.6 nM.
